In publication PMC8122083 (ACS infectious diseases, 2021):
Like-named read-outs stand apart in the source and are kept apart here.

Assays:
Assay type in all cases: cell-based
[1] = Cytotoxicity assay; conditions: human, FaDu cells
Method in brief: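 FaDu cells, maintained per ATCC protocols, were seeded in EMEM with 10% FBS at 3 x 10^5 cells/ml and grown 24 h at 37°C, 5% CO2. Medium was replaced with two-fold serial dilutions of test compound in fresh medium for 72 h, then with FBS-free EMEM plus resazurin (final 0.15 mM) for 3-5 h. Fluorescence read at ex 540/em 590 nm. IC50 fitted from percent inhibition versus growth controls, converted to pIC50, and reported as mean ± S.E.M.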

[2] = tested on: H. pylori SS1; test: H. pylori IC50 dose response; conditions: for IC50: Helicobacter pylori; for fold greater potency than compound 1: H. pylori SS1
[3] = tested on: H. pylori ATCC 43504; test: H. pylori IC50 dose response; conditions: for IC50: Helicobacter pylori
[4] = tested on: panel of representative Gram-negative and Gram-positive species, including commensals; test: MIC against panel of representative Gram-negative and Gram-positive species
[5] = SS1, read-out: H. pylori SS1 pIC50 (converted)
[6] = ATCC43504, read-out: H. pylori ATCC 43504 pIC50 (converted)

Row | SMILES | IC50 at 72 h [1] [nM] | IC50 [2, 5] [nM] | IC50 [3, 6] [nM] | also measured
1 | CN(CCCO)c1ncnc2sc(-c3ccccc3)cc12 [Compound 8, 3-(methyl(6-phenylthieno[2,3-d]pyrimidin-4-yl)amino)propan-1-ol] | 100000 | 6310 | 15800 | 
2 | OCCNc1ncnc2sc(-c3ccccc3)cc12 [Compound 9, 2-((6-phenylthieno[2,3-d]pyrimidin-4-yl)amino)ethan-1-ol] | 100000 | 2000 | 5010 | 
3 | CC(CO)Nc1ncnc2sc(-c3ccccc3)cc12 (centres unmarked) [Compound 10, 2-((6-phenylthieno[2,3-d]pyrimidin-4-yl)amino)propan-1-ol] | 100000 | 79.4 | 39.8 | fold greater potency than compound 1 [2]: 20 fold; fold increase in potency over compound 1 ([3]; ATCC43504): 37 fold
4 | CC(O)CNc1ncnc2sc(-c3ccccc3)cc12 (centres unmarked) [Compound 11, 1-((6-phenylthieno[2,3-d]pyrimidin-4-yl)amino)propan-2-ol] | 63100 | 398 | 1000 | fold greater potency than compound 1 [2]: 4 fold; fold increase in potency over compound 1 ([3]; ATCC43504): less than 2 fold
5 | C[C@@H](CO)Nc1ncnc2sc(-c3ccccc3)cc12 [Compound 12, (S)-2-((6-phenylthieno[2,3-d]pyrimidin-4-yl)amino)propan-1-ol] | 251000 | 2510 | 5010 | 
6 | C[C@H](CO)Nc1ncnc2sc(-c3ccccc3)cc12 [Compound 13, (R)-2-((6-phenylthieno[2,3-d]pyrimidin-4-yl)amino)propan-1-ol] | 31600 | 31.6 | 158 | fold greater potency than compound 1 [2]: 56 fold
7 | COCC(C)Nc1ncnc2sc(-c3ccccc3)cc12 (centres unmarked) [Compound 14, N-(1-methoxypropan-2-yl)-6-phenylthieno[2,3-d]pyrimidin-4-amine] | 31600 | 398 | 1260 | fold less potent than compound 10 ([3]; ATCC43504): 29 fold
8 | OCCCCNc1ncnc2sc(-c3ccccc3)cc12 [Compound 15, 4-((6-phenylthieno[2,3-d]pyrimidin-4-yl)amino)butan-1-ol] | 126000 | 316 | 1580 | 
9 | CCC(CO)Nc1ncnc2sc(-c3ccccc3)cc12 (centres unmarked) [Compound 16, 2-((6-phenylthieno[2,3-d]pyrimidin-4-yl)amino)butan-1-ol] | 39800 | 20 | 100 | 
10 | CCC(O)CNc1ncnc2sc(-c3ccccc3)cc12 (centres unmarked) [Compound 17, 1-((6-phenylthieno[2,3-d]pyrimidin-4-yl)amino)butan-2-ol] | 39800 | 251 | 794 | 
11 | CC(C)C(CO)Nc1ncnc2sc(-c3ccccc3)cc12 (centres unmarked) [Compound 18, 3-methyl-2-((6-phenylthieno[2,3-d]pyrimidin-4-yl)amino)butan-1-ol] | 50100 | 794 | 3160 | 
12 | COc1ccc(CCNc2ncnc3sc(-c4ccccc4)cc23)cc1OC [Compound 19, N-(3,4-dimethoxyphenethyl)-6-phenylthieno[2,3-d]pyrimidin-4-amine] | 126000 | 39.8 | 158 | fold improved potency over compound 2 ([3]; ATCC43504): 11 fold; IC50 ([3]; ATCC43504): 160 nM
13 | Cc1ccc(CCNc2ncnc3sc(-c4ccccc4)cc23)cc1C [Compound 20, N-(3,4-dimethylphenethyl)-6-phenylthieno[2,3-d]pyrimidin-4-amine] | < 15800 | 501 | 79.4 | 
14 | c1ccc(-c2cc3c(NCCc4ccncc4)ncnc3s2)cc1 [Compound 21, 6-phenyl-N-(2-(pyridin-4-yl)ethyl)thieno[2,3-d]pyrimidin-4-amine] | 126000 | 1260 | 2510 | 
15 | c1ccc(-c2cc3c(NCCc4cccnc4)ncnc3s2)cc1 [Compound 22, 6-phenyl-N-(2-(pyridin-3-yl)ethyl)thieno[2,3-d]pyrimidin-4-amine] | 100000 | 3160 | 6310 | 
16 | COc1cccc(CNc2ncnc3sc(-c4ccccc4)cc23)c1OC [Compound 23, N-(2,3-dimethoxybenzyl)-6-phenylthieno[2,3-d]pyrimidin-4-amine] | 25100 | 501 | 1580 | 
17 | COc1ccc(CC(CO)Nc2ncnc3sc(-c4ccccc4)cc23)cc1 (centres unmarked) [Compound 24, 3-(4-methoxyphenyl)-2-((6-phenylthieno[2,3-d]pyrimidin-4-yl)amino)propan-1-ol] | 15800 | 251 | 126 | 
18 | COc1ccc([C@H](CO)Nc2ncnc3sc(-c4ccccc4)cc23)cc1 [Compound 26, (R)-2-(4-methoxyphenyl)-2-((6-phenylthieno[2,3-d]pyrimidin-4-yl)amino)ethan-1-ol] | 15800 | 6.31 | 10 | IC50 ([2]; SS1): 6.8 nM; fold increase in potency ([2]; SS1 (stated for both strains), lead compounds relative to hits): > 69 fold; MIC [4]: ≥ 16 µg/mL; fold increase in potency ([3]; ATCC 43504 (stated for both strains), lead compounds relative to hits): > 69 fold; IC50 ([3]; ATCC43504): 10 nM
19 | COc1ccc([C@@H](CO)Nc2ncnc3sc(-c4ccccc4)cc23)cc1 [Compound 27, (S)-2-(4-methoxyphenyl)-2-((6-phenylthieno[2,3-d]pyrimidin-4-yl)amino)ethan-1-ol] | 50100 | 100 | 50.1 | IC50 ([2]; SS1): 110 nM; IC50 ([3]; ATCC43504): 53 nM
20 | COc1ccc([C@H](CO)Nc2ncnc3sc(-c4ccccc4)cc23)c(F)c1 [Compound 29, (R)-2-(2-fluoro-4-methoxyphenyl)-2-((6-phenylthieno[2,3-d]pyrimidin-4-yl)amino)ethan-1-ol] | 31600 | 12.6 | 20 | MIC [4]: ≥ 16 µg/mL
21 | COc1ccc([C@H](CO)Nc2ncnc3sc(-c4ccccc4)cc23)cc1F [Compound 30, (R)-2-(3-fluoro-4-methoxyphenyl)-2-((6-phenylthieno[2,3-d]pyrimidin-4-yl)amino)ethan-1-ol] | 31600 | 12.6 | 15.8 | MIC [4]: ≥ 16 µg/mL
22 | Cc1sc2ncnc(N[C@@H](CO)c3ccccc3)c2c1C [Compound 37, (R)-2-((5,6-dimethylthieno[2,3-d]pyrimidin-4-yl)amino)-2-phenylethan-1-ol] | < 20000 | 631 | 6310 | 
23 | Cc1c(-c2ccccc2)sc2ncnc(N[C@@H](CO)c3ccccc3)c12 [Compound 38, (R)-2-((5-methyl-6-phenylthieno[2,3-d]pyrimidin-4-yl)amino)-2-phenylethan-1-ol] | 20000 | 50.1 | 316 | 
24 | Cc1sc2ncnc(N[C@@H](CO)c3ccccc3)c2c1-c1ccccc1 [Compound 39, (R)-2-((6-methyl-5-phenylthieno[2,3-d]pyrimidin-4-yl)amino)-2-phenylethan-1-ol] | 126000 | 7940 | 15800 | 
25 | OC[C@H](Nc1ncnc2scc(-c3ccccc3)c12)c1ccccc1 [Compound 40, (R)-2-phenyl-2-((5-phenylthieno[2,3-d]pyrimidin-4-yl)amino)ethan-1-ol] | 31600 | 501 | 3980 | 
